From ChEMBL document CHEMBL1154478, “Novel imidazo[1,2-a]naphthyridinic systems (part 1): synthesis, antiproliferative and DNA-intercalating activities” (2008)
The source made the active and inactive calls. The rule behind the calls is not given here.

Columns and labels:
HT-1080 = assay: Antiproliferative activity against human HT1080 cells after 48 hrs by SRB assay; assay type: functional; settings: HT-1080, 48 h
How it was run: (§1)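 Cells were grown in high-glucose DMEM with 5% defined bovine calf serum and pre-incubated 24 h at 37 °C in 5% CO2. Drugs were freshly dissolved in DMSO, diluted in medium and added in serial dilutions, with DMSO kept below 0.5%, and incubated 48 h. Cells were fixed with cold TCA (10% final, 60 min at 4 °C), stained 15 min with 0.1% SRB in 1% acetic acid, and the dye solubilized in Tris base. Absorbance was read at 585 nm and growth inhibition % calculated against a control plate fixed on the treatment day.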

HT-29 = assay: Antiproliferative activity against human HT-29 cells after 48 hrs by SRB assay; assay type: functional; settings: HT-29, 48 h; how it was run: as §1
M21 = assay: Antiproliferative activity against human M21 cells after 48 hrs by SRB assay; assay type: functional; settings: M21, 48 h; how it was run: as §1
MCF7 [1] = assay: Antiproliferative activity against human MCF7 cells after 48 hrs by SRB assay; assay type: functional; settings: MCF7, 48 h; how it was run: as §1
[2] = Binding affinity to pGEM-9Zf(-) DNA assessed as effect on DNA migration at 40 uM by gel electrophoresis
How it was run: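 Human topo1 was then added and the mix held 2 h at 37 °C in the dark. The reaction was stopped with SDS and proteinase K (1 h, 45 °C). Products were run on 1% agarose with 0.1% SDS in TBE (16 h, 1.25 V/cm), stained with ethidium bromide, and re-run 2 h at 2 V/cm. Ethidium bromide served as the intercalation reference and camptothecin as the poison control.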

MCF7 [3] = assay: Cell cycle arrest in human MCF7 cells assessed as accumulation at G2/M phase at 6.6 uM after 24 hrs by flow cytometry; assay type: functional, cell-based
How it was run: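 Exponentially growing MCF-7 cells were exposed to compound or DMSO control for 4, 24 or 48 h and analysed by flow cytometry with 488 nm argon laser excitation. Cell-cycle distribution was expressed as the treated/control ratio.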

| SMILES | GI50 (HT-1080) [µM] | GI50 (HT-29) [µM] | GI50 (M21) [µM] | GI50 (MCF7 [1]) [µM] | Activity [2] | Activity (MCF7 [3]) |
| --- | --- | --- | --- | --- | --- | --- |
| CCOC(=O)C1CCc2nc3c(ccn4ccnc34)cc2C1 (stereo not drawn) | 64.9 | 79.6 | 80.3 | 57.7 |  |  |
| Cc1cc2ccn3ccnc3c2nc1C | > 100 | > 100 | > 100 | > 100 |  |  |
| Cc1ccc2c(ccc3nccn32)n1 | > 100 | > 100 | > 100 | > 100 |  |  |
| c1cn2ccc3cc4c(nc3c2n1)CCCC4 | > 100 | > 100 | > 100 | > 100 |  |  |
| Cc1cc2c(ccc3nccn32)nc1C | > 100 | > 100 | > 100 | > 100 |  |  |
| c1cn2c(ccc3nc4c(cc32)CCCC4)n1 | > 100 | > 100 | > 100 | > 100 |  |  |
| CCc1ccc2ccn3ccnc3c2n1 | > 100 | > 100 | > 100 | > 100 |  |  |
| CCOC(=O)C1CCc2nc3ccc4nccn4c3cc2C1 (stereo not drawn) | > 100 | > 100 | > 100 | > 100 |  |  |
| COc1cc(NS(C)(=O)=O)ccc1Nc1c2ccccc2nc2ccccc12 [AMSACRINE] | 1.6 | 16.8 | 49.6 | 5.6 |  |  |
| c1ccc2c(c1)CCc1nc3c(ccn4ccnc34)cc1-2 | 41.4 | 49.2 | 64.8 | 46.5 |  |  |
| Cc1ccc2ccn3ccnc3c2n1 | > 100 | > 100 | > 100 | > 100 |  |  |
| c1ccc(-c2ccc3c(ccc4nccn43)n2)cc1 | 43.3 | 55.8 | 70.1 | 51.8 |  |  |
| c1ccc2cc3nc4c(ccn5ccnc45)cc3cc2c1 | 20.7 | 18.3 | 25.2 | 21.5 |  |  |
| c1ccc(-c2ccc3ccn4ccnc4c3n2)cc1 | 57.7 | 48.4 | 56.5 | 60.5 |  |  |
| CCc1ccc2c(ccc3nccn32)n1 | > 100 | > 100 | > 100 | > 100 |  |  |
| c1ccc2c(c1)CCc1cc3c(ccc4nccn43)nc1-2 | 32.7 | 27.8 | 52 | 20.9 |  |  |
| O=C1CCCc2nc3c(ccn4ccnc34)cc21 | > 100 | > 100 | > 100 | > 100 |  |  |
| c1ccc2c(c1)CCc1cc3ccn4ccnc4c3nc1-2 | 13.4 | 7.2 | 8.1 | 6.6 | Active | Active |
| O=C1CCCc2nc3ccc4nccn4c3cc21 | > 100 | > 100 | > 100 | > 100 |  |  |
